Laboratory results as given in ChEMBL document CHEMBL3286096, “Synthesis, biological evaluation and docking study of 3-aroyl-1-(4-sulfamoylphenyl)thiourea derivatives as 15-lipoxygenase inhibitors” (Eur J Med Chem, 2014).
Active and inactive are the calls of the source. The calls are words filed in the database; no cut-off is given here.

tested on: not listed separately; test: Neuroprotective activity against H2O2-induced rat differentiated PC12 cell death assessed as increase in cell viability at 10 uM after 24 hrs by MTT assay; format: functional, PC-12; settings: not given
How it was run: (§1)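 Rat PC12 cells grown in RPMI 1640 with 10% FCS, penicillin and streptomycin, then differentiated by a previously reported protocol. Differentiated cells were pretreated with compound at 1, 5 or 10 for 3 h before H2O2 exposure. Viability was read by MTT 24 h later and expressed relative to the H2O2-treated group.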

`Cc1cccc(C(=O)NC(=S)Nc2ccc(S(N)(=O)=O)cc2)c1` gave an Activity of 50%.

tested on: PC-12; test: Neuroprotective activity against H2O2-induced rat differentiated PC12 cell death assessed as increase in cell viability at 5 uM after 24 hrs by MTT assay; format: functional, cell-based; settings: not given; how it was run: as §1

For `O=c1c(O)c(-c2ccc(O)c(O)c2)oc2cc(O)cc(O)c12` [QUERCETIN], the Activity was “Active”.

tested on: PC-12; test: Neuroprotective activity against H2O2-induced rat differentiated PC12 cell death assessed as increase in cell viability at 1 to 10 uM after 24 hrs by MTT assay; format: functional, cell-based; settings: not given
How it was run: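 Rat PC12 cells were grown in RPMI 1640 with 10% FCS plus penicillin/streptomycin, then differentiated by a published protocol. Differentiated cells were pretreated with compound at 1, 5 and 10 for 3 h before H₂O₂ exposure, with quercetin 5 as reference. Viability was measured by MTT after 24 h and expressed relative to the H₂O₂-treated group.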

For `Cc1cccc(C(=O)NC(=S)Nc2ccc(S(N)(=O)=O)cc2)c1`, the Activity was “Active”.

tested on: not listed separately; test: Inhibition of soybean 15-LOX1 by UV spectrophotometric analysis; design: species or system Glycine max; settings: not given

In the case of `NS(=O)(=O)c1ccc(NC(=S)NC(=O)c2ccc([N+](=O)[O-])cc2)cc1`, the IC50 is reported as “ND(Insoluble)”.
With `NS(=O)(=O)c1ccc(NC(=S)NC(=O)c2ccc3ccccc3c2)cc1` the IC50 was “Not Active”.

same assay, conditions: read-out: IC50

In order of falling IC50:
1. NS(=O)(=O)c1ccc(NC(=S)NC(=O)c2ccco2)cc1  45 µM
2. NS(=O)(=O)c1ccc(NC(=S)NC(=O)c2cccs2)cc1  36 µM
3. Cc1ccc(C(=O)NC(=S)Nc2ccc(S(N)(=O)=O)cc2)cc1  28 µM
4. NS(=O)(=O)c1ccc(NC(=S)NC(=O)c2ccc(Cl)cc2)cc1  25 µM
5. NS(=O)(=O)c1ccc(NC(=S)NC(=O)c2ccc(Cl)cc2Cl)cc1  23.6 µM
6. COc1ccc(C(=O)NC(=S)Nc2ccc(S(N)(=O)=O)cc2)cc1  22.7 µM
7. NS(=O)(=O)c1ccc(NC(=S)NC(=O)c2ccccc2Cl)cc1  18.7 µM
8. O=c1c(O)c(-c2ccc(O)c(O)c2)oc2cc(O)cc(O)c12 [QUERCETIN]  18 µM
9. NS(=O)(=O)c1ccc(NC(=S)NC(=O)c2cc(F)c(F)c(F)c2F)cc1  12.6 µM
10. NS(=O)(=O)c1ccc(NC(=S)NC(=O)c2cccc(F)c2)cc1  8.7 µM
11. Cc1ccccc1C(=O)NC(=S)Nc1ccc(S(N)(=O)=O)cc1  8.1 µM
12. NS(=O)(=O)c1ccc(NC(=S)NC(=O)c2cccc(Cl)c2)cc1  6.7 µM
13. NS(=O)(=O)c1ccc(NC(=S)NC(=O)c2ccccc2)cc1  6 µM
14. Cc1cccc(C(=O)NC(=S)Nc2ccc(S(N)(=O)=O)cc2)c1  1.8 µM
